In brackets after ≈: the same amount, converted by molar mass.
Tested on: Mycobacterium tuberculosis variant bovis
Experiment: Antimicrobial activity against Mycobacterium bovis by two-fold serial dilution method
Format: functional
Summary of the method: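 Classical test-tube successive two-fold dilution in Youmans' modification of Proskauer and Beck liquid medium with 10% bovine serum. Inocula from 14-day-old cultures. Compounds dissolved in ethylene glycol (stock 10 mg/mL), diluted in medium to 0.75–100 µg/mL. Incubated at 37 °C. MIC is the lowest concentration inhibiting growth relative to a compound-free control.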

SMILES	MIC [µg/mL]
Brc1ccc2[nH]c(CCC3CCCCC3)nc2c1	0.75 (≈ 2.44 µM)
Cc1ccc2[nH]c(CCCc3ccccc3)nc2c1	25 (≈ 99.9 µM)
Cc1ccc2[nH]c(CCC3CCCCC3)nc2c1	12.5 (≈ 51.6 µM)
Fc1ccc2[nH]c(CCCC3CCCCC3)nc2c1	6.2 (≈ 23.8 µM)
Clc1ccc2[nH]c(CCC3CCCCC3)nc2c1	0.75 (≈ 2.85 µM)
Clc1cc2nc(CCCC3CCCCC3)[nH]c2cc1Cl	25 (≈ 80.3 µM)
Clc1cc2nc(CCCc3ccccc3)[nH]c2cc1Cl	3.1 (≈ 10.2 µM)
Cc1ccc2[nH]c(-c3cc(-c4ccccc4)ccn3)nc2c1	25 (≈ 87.6 µM)
Clc1cc2nc(CCC3CCCCC3)[nH]c2cc1Cl	1.5 (≈ 5.05 µM)
Cc1cc2nc(CCC3CCCCC3)[nH]c2cc1C	0.75 (≈ 2.93 µM)
Fc1ccc2[nH]c(CCC3CCCCC3)nc2c1	3.1 (≈ 12.6 µM)
O=[N+]([O-])c1ccc2[nH]c(CCC3CCCCC3)nc2c1	3.1 (≈ 11.3 µM)
Cc1cc2nc(CCCc3ccccc3)[nH]c2cc1C	6.2 (≈ 23.5 µM)
